# Assay results published in ChEMBL document CHEMBL4665656, “Toxicity, bioactivity, release of HS in vivo and pharmaco-kinetics of HS-donors with thiophosphamide structure” (Eur J Med Chem, 2019).
# Calls of active or inactive are those of the source. No cut-off for these calls is given here.
# Legend:
# H9c2 [1] = assay: Cardioprotective activity against H2O2- induced toxicity in rat H9c2 cells assessed as effect on cell morphology at 50 uM incubated for 8 hrs co-treated with 50 uM H2O2 measured after 24 hrs […]; type: functional, cell-based
# In short: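 H9c2 cells in 24-well plates treated with H2O2 (50, 200 or 400 µM) for 8 h plus compound 50 µM, 24 h total. Cells were stained with Giemsa for 30 min and morphology examined by microscopy.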
# [2] = Induction of H2S generation assessed as Cmax at 150 uM incubated at 37 degC and pH 1.2 by fluorescence spectrophotometry; type: functional
# In short: (§1)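 Donor at 150 µM final, mixed with 200 µM sulfonyl-azide fluorescent probe in buffer/acetonitrile (1:9) at set pH. Cuvette held in a water bath at 22 °C or 37 °C, with fluorescence read three times at intervals. H2S was quantified from a Na2S standard curve (0–200 µM, probe 200 µM).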
# [3] = Retention time of compound in serum by LC-MS analysis; type: physicochemical, cell-free
# In short: (§2)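 Compound incubated in PBS pH 7.4 or in serum, sampled every 12 h over 36 h, and analysed by LC-MS for parent and product peaks.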
# MCF7 = assay: Cytotoxicity in human MCF-7 cells assessed as growth inhibition incubated for 24 hrs by MTT assay; type: functional, cell-based; settings: MCF7, 24 h
# In short: (§3)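 Cells were grown in RPMI 1640 with 10% FBS at 37 °C and 10% CO2, seeded at 6×10^3 cells/well. Exposure was 24 h, with viability by MTT, in triplicate cultures. IC50 was reported as mean ± SD.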
# H9c2 [4] = assay: Cardioprotective activity against H2O2- induced toxicity in rat H9c2 cells assessed as increase in survival rate at 50 uM incubated for 8 hrs co-treated with 200 uM H2O2 measured after 24 hrs by MTT assay relative to control; type: functional
# In short: (§4)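 H9c2 cardiomyocytes injured with H2O2 (50, 200 or 400 µM) for 8 h together with compound (10–100 µM). Survival rate measured against the H2O2 model group. Six independent experiments, mean ± sd.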
# [5] = Toxicity in Wistar rat assessed as large and inflamed nucleus in spleen at 0.01 mmol/kg, ip administered for 14 days; type: organism-based; settings: in vivo, 336 h, time 14 day
# In short: (§5)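 Wistar rats (6/group) dosed ip daily for 14 days with compound in 10% DMSO; vehicle controls received 10% DMSO. Liver, kidney and spleen were fixed in 4% glutaraldehyde, sectioned, H-E stained and examined microscopically.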
# [6] = Retention time of compound in PBS by LC-MS analysis; type: physicochemical; settings: buffer; in short: as §2
# [7] = Drug metabolism in Wistar rat kidney homogenate assessed as metabolite formation incubated for 36 hrs by LC-MS; type: ADME, tissue-based; settings: tissue homogenate
# [8] = Toxicity in zebrafish embryos assessed as embryo malformation rate at 1 to 20 uM measured after 96 hpf relative to control; set-up: species or system Danio rerio; settings: in vivo
# [9] = Drug metabolism in Wistar rat heart homogenate assessed as metabolite formation incubated for 36 hrs by LC-MS; type: ADME, tissue-based; settings: tissue homogenate
# [10] = Induction of H2S generation assessed as half life at 150 uM incubated at 37 degC and pH 5 by fluorescence spectrophotometry; type: functional; in short: as §1
# [11] = Cytotoxicity against mouse RAW264.7 cells assessed as cell viability at 20 to 100 microM after 24 hrs by MTT assay; type: cell-based; settings: dose 20-100 µM, read-out: Activity
# In short: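 RAW264.7 macrophages in high-glucose DMEM with 10% heat-inactivated FBS, 37 °C, 5% CO2. LPS 1 µg/mL with or without compound (20 and 100 µM) for 24 h. Then MTT 4 h, formazan dissolved in DMSO, A570, expressed as % of control.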
# [12] = Toxicity in Wistar rat assessed as damaged glomeruli, marked gaps and swollen proximal convoluted tubules at 0.01 mmol/kg, ip administered for 14 days; type: organism-based; settings: in vivo, 336 h, time 14 day; in short: as §5
# [13] = Solubility of compound in water; type: physicochemical; settings: buffer
# [14] = Kinetic Solubility of compound; type: physicochemical
# [15] = Induction of H2S generation assessed as Cmax Induction of H2S generation assessed as Cmax at 150 uM incubated at 37 degC and pH 8 by fluorescence spectrophotometry; type: functional; in short: as §1
# H9c2 [16] = assay: Cardioprotective activity against H2O2- induced toxicity in rat H9c2 cells assessed as increase in survival rate at 50 uM incubated for 8 hrs co-treated with 400 uM H2O2 measured after 24 hrs by MTT assay relative to control; type: functional; in short: as §4
# [17] = Cytotoxicity against rat H9C2 cells assessed as cell viability at 100 uM measured after 24 hrs by MTT assay; type: cell-based; settings: read-out: Activity
# [18] = Induction of H2S generation assessed as half life at 150 uM incubated at 22 degC and pH 7.4 by fluorescence spectrophotometry; type: functional; in short: as §1
# HeLa = assay: Cytotoxicity in human HeLa cells assessed as growth inhibition incubated for 24 hrs by MTT assay; type: functional, cell-based; in short: as §3
# H9c2 [19] = assay: Cytoprotective activity against H2O2-induced toxicity in rat H9c2 cells assessed as increase in SOD level at 10 to 100 uM pretreated with H202 for 8 hrs followed by compound addition measured after 24 hrs; type: functional, cell-based; settings: dose microM 10-100, time 8.0 hrs
# H9c2 [20] = assay: Cardioprotective activity against H2O2- induced toxicity in rat H9c2 cells assessed as decrease in MDA level at 10 to 100 uM pretreated with H202 for 8 hrs followed by compound addition measured after 24 hrs; type: functional, cell-based; settings: dose microM 10-100, time 8.0 hrs
# [21] = Toxicity in zebrafish embryos assessed as embryo malformation rate at 20 uM measured after 96 hpf relative to control; set-up: species or system Danio rerio; settings: in vivo
# RAW264.7 [22] = assay: Anti-inflammatory activity in mouse RAW264.7 cells assessed as inhibition of LPS-induced TNFalpha production at 20 uM preincubated for 4 hr followed by LPS addition and measured after 24 hrs relative to control; type: functional, cell-based
# In short: (§6)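 RAW264.7 cells given LPS 1 µg/mL with compound for 24 h, then lysed in RIPA and centrifuged. Protein was set to 0.1 mg/mL by BCA and mouse cytokine levels measured by sandwich ELISA kit. Four parallel groups, mean ± SD.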
# RAW264.7 [23] = assay: Anti-inflammatory activity in mouse RAW264.7 cells assessed as inhibition of LPS-induced NO production at 100 uM preincubated for 4 hr followed by LPS addition and measured after 24 hrs relative to control; type: functional
# In short: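 RAW264.7 cells exposed to LPS 1 µg/mL with compound (20 and 100 µM) for 24 h. Nitrite in medium measured by Griess reagent, […], against a sodium nitrite standard curve (0–100 µM). Four parallel groups, mean ± SD.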
# RAW264.7 [24] = assay: Anti-inflammatory activity in mouse RAW264.7 cells assessed as inhibition of LPS-induced IL-10 production at 20 uM preincubated for 4 hr followed by LPS addition and measured after 24 hrs; type: functional, cell-based; in short: as §6
Compound,Activity (H9c2 [1]),Cmax [2] [µM],Retention_time [3] [min],IC50 (MCF7) [µM],Activity (H9c2 [4]) [%],Activity [5],T1/2 [10] [min],viability at 24 h [11] [%],Activity [12],Cmax [15] [µM],"viability at 24 h, 100 µM [17] [%]",T1/2 [18] [min],IC50 (HeLa) [µM],other results
S=P1(c2ccccc2)NCCCO1 (centres undefined),Active,34.8,9.647,752,13.9,Toxic,36.6,70,Toxic,35.1,> 90,36.8,826,Retention_time [6]: 9.649 min; Drug metabolism [7]: Metabolite_Detected; Activity [8]: 2%; Drug metabolism [9]: Metabolite_Detected; solubility [13]: Insoluble; Kinetic_solubility [14]: Soluble; Activity (H9c2 [16]): 5.1%
O=C([O-])[C@H](Cc1cc2ccccc2[nH]1)NP([O-])(=S)c1ccccc1.[Li+].[Li+] (some centres undefined),Active,124,8.06,838,30.1,Toxic,2.9,70,Toxic,124,> 90,6.97,712,Activity (H9c2 [19]): Active; Activity (H9c2 [20]): Active; Activity [21]: 5%; Activity (RAW264.7 [22]): Active; inhibition at 100 µM (RAW264.7 [23]): 50%; Activity (RAW264.7 [24]): Active
